Assay results from ChEMBL document CHEMBL1155262, “A new class of anticonvulsants possessing 6 Hz activity: 3,4-dialkyloxy thiophene bishydrazones” (Eur J Med Chem, 2009).
The source made the active and inactive calls. No cut-off for these calls is given here.

Assays:
[1] = test system: Mus musculus; assay: Neurotoxicity against ip dosed mouse CF1 albino assessed as minimal motor impairment after 0.5 hrs by rotord test; type: toxicity, organism-based; conditions: in vivo
How it was run: (§1)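 Rotorod minimal motor impairment in male CF-1 albino mice (18–25 g) after i.p. dosing at 30, 100 or 300 mg/kg in 0.5% methyl cellulose/water or PEG 200. Mice placed on a rod rotating at 6 rpm at 0.5 or 4 h. Value is minimum dose causing impairment in at least one mouse.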

[2] = test system: Mus musculus; assay: Anticonvulsant activity in mouse CF1 albino assessed as inhibition of maximal electric shock-induced seizure at 300 mg/kg, ip after 0.5 hrs; type: functional, organism-based; set-up: dose 300 mg/kg
How it was run: (§2)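 Male CF-1 albino mice (18–25 g); compound suspended in 0.5% methyl cellulose/water or PEG 200, given i.p. at 30, 100 and 300 mg/kg (0.01 mL/g). Tested 0.5 or 4 h after dosing. Protection = abolition of hind limb tonic extensor component of MES seizure.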

[3] = test system: Mus musculus; assay: Anticonvulsant activity in ip dosed mouse CF1 albino assessed as inhibition of subcutaneous metrazole-induced seizure after 4 hrs; type: functional
[4] = test system: Mus musculus; assay: Anticonvulsant activity in mouse CF1 albino assessed as inhibition of subcutaneous metrazole-induced seizure at 300 mg/kg, ip after 0.5 hrs; type: functional, organism-based; set-up: dose 300 mg/kg
[5] = test system: Mus musculus; assay: Neurotoxicity against mouse CF1 albino assessed as minimal motor impairment at 300 mg/kg, ip after 4 hrs by rotord test; type: toxicity, organism-based; set-up: dose 300 mg/kg, route intraperitoneal; conditions: in vivo; how it was run: as §1
[6] = test system: Mus musculus; assay: Anticonvulsant activity in mouse CF1 albino assessed as inhibition of maximal electric shock-induced seizure at 300 mg/kg, ip after 4 hrs; type: functional, organism-based; set-up: dose 300 mg/kg; how it was run: as §2
[7] = test system: Mus musculus; assay: Anticonvulsant activity in mouse CF1 albino assessed as inhibition of subcutaneous metrazole-induced seizure at 300 mg/kg, ip after 4 hrs; type: functional, organism-based; set-up: dose 300 mg/kg
[8] = test system: Mus musculus; assay: Anticonvulsant activity in mouse CF1 albino assessed as inhibition of minimal electric shock-induced seizure at 30 mg/kg, ip after 0.25 hrs; type: functional, organism-based; set-up: dose 30 mg/kg
How it was run: (§3)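 6 Hz psychomotor seizure model in male CF-1 albino mice dosed i.p. Four mice per time point (0.25, 0.5, 1, 2, 4 h) received corneal-electrode current of 32 mA for 3 s. Untreated mice show a minimal clonic phase followed by stereotyped automatistic behaviour. Results given as number protected out of 4.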

[9] = test system: Mus musculus; assay: Anticonvulsant activity in mouse CF1 albino assessed as inhibition of minimal electric shock-induced seizure at 30 mg/kg, ip after 0.5 hrs; type: functional, organism-based; set-up: dose 30 mg/kg; how it was run: as §3
[10] = test system: Mus musculus; assay: Neurotoxicity against mouse CF1 albino assessed as minimal motor impairment at 300 mg/kg, ip after 0.5 hrs by rotord test; type: toxicity, organism-based; set-up: dose 300 mg/kg, route intraperitoneal; conditions: in vivo; how it was run: as §1
[11] = test system: Mus musculus; assay: Anticonvulsant activity in mouse CF1 albino assessed as inhibition of minimal electric shock-induced seizure at 30 mg/kg, ip after 2 hrs; type: functional, organism-based; set-up: dose 30 mg/kg; how it was run: as §3
[12] = test system: Mus musculus; assay: Anticonvulsant activity in ip dosed mouse CF1 albino assessed as inhibition of maximal electric shock-induced seizure after 0.5 hrs; type: functional; how it was run: as §2
[13] = test system: Mus musculus; assay: Anticonvulsant activity in mouse CF1 albino assessed as inhibition of minimal electric shock-induced seizure at 30 mg/kg, ip after 1 hr; type: functional, organism-based; set-up: dose 30 mg/kg; how it was run: as §3
[14] = test system: Mus musculus; assay: Anticonvulsant activity in mouse CF1 albino assessed as inhibition of minimal electric shock-induced seizure at 100 mg/kg, ip after 0.25 hrs; type: functional, organism-based; set-up: dose 100 mg/kg; how it was run: as §3
[15] = test system: Mus musculus; assay: Anticonvulsant activity in mouse CF1 albino assessed as inhibition of minimal electric shock-induced seizure at 100 mg/kg, ip after 4 hrs; type: functional, organism-based; set-up: dose 100 mg/kg; how it was run: as §3
[16] = test system: Mus musculus; assay: Anticonvulsant activity in ip dosed mouse CF1 albino assessed as inhibition of maximal electric shock-induced seizure after 4 hrs; type: functional; how it was run: as §2
[17] = test system: Mus musculus; assay: Anticonvulsant activity in mouse CF1 albino assessed as inhibition of minimal electric shock-induced seizure at 50 mg/kg, ip after 0.25 hrs; type: functional, organism-based; set-up: dose 50 mg/kg; how it was run: as §3
[18] = test system: Mus musculus; assay: Anticonvulsant activity in mouse CF1 albino assessed as inhibition of minimal electric shock-induced seizure at 50 mg/kg, ip after 1 hr; type: functional, organism-based; set-up: dose 50 mg/kg; how it was run: as §3
[19] = test system: Mus musculus; assay: Anticonvulsant activity in mouse CF1 albino assessed as inhibition of minimal electric shock-induced seizure at 50 mg/kg, ip after 4 hrs; type: functional, organism-based; set-up: dose 50 mg/kg; how it was run: as §3
[20] = test system: Mus musculus; assay: Anticonvulsant activity in ip dosed mouse CF1 albino assessed as inhibition of subcutaneous metrazole-induced seizure after 0.5 hrs; type: functional
[21] = test system: Mus musculus; assay: Anticonvulsant activity in mouse CF1 albino assessed as inhibition of minimal electric shock-induced seizure at 50 mg/kg, ip after 2 hrs; type: functional, organism-based; set-up: dose 50 mg/kg; how it was run: as §3
[22] = test system: Mus musculus; assay: Anticonvulsant activity in mouse CF1 albino assessed as inhibition of minimal electric shock-induced seizure at 50 mg/kg, ip after 0.5 hrs; type: functional, organism-based; set-up: dose 50 mg/kg; how it was run: as §3
[23] = test system: Mus musculus; assay: Neurotoxicity against ip dosed mouse CF1 albino assessed as minimal motor impairment after 4 hrs by rotord test; type: toxicity, organism-based; conditions: in vivo; how it was run: as §1
[24] = test system: Mus musculus; assay: Anticonvulsant activity in mouse CF1 albino assessed as inhibition of minimal electric shock-induced seizure at 100 mg/kg, ip after 2 hrs; type: functional, organism-based; set-up: dose 100 mg/kg; how it was run: as §3
[25] = test system: Mus musculus; assay: Anticonvulsant activity in mouse CF1 albino assessed as inhibition of minimal electric shock-induced seizure at 100 mg/kg, ip after 1 hr; type: functional, organism-based; set-up: dose 100 mg/kg; how it was run: as §3
[26] = test system: Mus musculus; assay: Anticonvulsant activity in mouse CF1 albino assessed as inhibition of minimal electric shock-induced seizure at 100 mg/kg, ip after 0.5 hrs; type: functional, organism-based; set-up: dose 100 mg/kg; how it was run: as §3
[27] = test system: Mus musculus; assay: Anticonvulsant activity in mouse CF1 albino assessed as inhibition of minimal electric shock-induced seizure at 30 mg/kg, ip after 4 hrs; type: functional, organism-based; set-up: dose 30 mg/kg; how it was run: as §3

SMILES	Activity [1] [mg/kg]	Activity [2]	Activity [4]	Activity [5]	Activity [6]	Activity [7]	also measured
CCCOc1c(C(=O)N/N=C(/C)c2cc(Cl)sc2Cl)sc(C(=O)N/N=C(/C)c2cc(Cl)sc2Cl)c1OCCC	300	inactive	inactive	Not Active	inactive		Activity [3]: 300 mg/kg
CCCOc1c(C(=O)N/N=C/c2ccccc2OC)sc(C(=O)N/N=C/c2ccccc2OC)c1OCCC	100	inactive	inactive	Not Active	inactive	inactive	
O=C(N/N=C/c1ccccc1)c1sc(C(=O)N/N=C/c2ccccc2)c(OCc2ccccc2)c1OCc1ccccc1			inactive	Not Active	inactive		Activity [8]: inactive; Activity [9]: inactive; Activity [10]: Not Active; Activity [11]: inactive; Activity [3]: 300 mg/kg; Activity [12]: 300 mg/kg; Activity [13]: inactive
CCCOc1c(C(=O)NN)sc(C(=O)NN)c1OCCC	100	inactive	inactive	Not Active	inactive	inactive	
CCCOc1c(C(=O)N/N=C(/C)c2ccsc2)sc(C(=O)N/N=C(/C)c2ccsc2)c1OCCC							Activity [14]: inactive; Activity [15]: inactive
C/C(=N\NC(=O)c1sc(C(=O)N/N=C(\C)c2cccs2)c(OCc2ccccc2)c1OCc1ccccc1)c1cccs1		inactive	inactive	Not Active		inactive	Activity [10]: Not Active; Activity [16]: 300 mg/kg
CCCOc1c(C(=O)N/N=C/c2cc([N+](=O)[O-])ccc2Br)sc(C(=O)N/N=C/c2cc([N+](=O)[O-])ccc2Br)c1OCCC	300	inactive	inactive	Not Active	inactive	inactive	
COc1cc(/C=N/NC(=O)c2sc(C(=O)N/N=C/c3cc(OC)c(OC)c(OC)c3)c3c2OCCO3)cc(OC)c1OC	300	inactive	inactive	Not Active	inactive	inactive	
CCCCCCCOc1c(C(=O)N/N=C/c2cc(OC)c(OC)c(OC)c2)sc(C(=O)N/N=C/c2cc(OC)c(OC)c(OC)c2)c1OCCCCCCC							Activity [14]: inactive
CCCOc1c(C(=O)N/N=C/c2ccc([N+](=O)[O-])cc2)sc(C(=O)N/N=C/c2ccc([N+](=O)[O-])cc2)c1OCCC	100	inactive	inactive	Not Active	inactive	inactive	
CCCCCCCOc1c(C(=O)N/N=C/c2ccccc2)sc(C(=O)N/N=C/c2ccccc2)c1OCCCCCCC		inactive		Not Active	inactive	inactive	Activity [17]: inactive; Activity [10]: Not Active; Activity [18]: inactive; Activity [19]: inactive; Activity [20]: 300 mg/kg; Activity [21]: inactive; Activity [15]: inactive; Activity [22]: inactive
CCCOc1c(C(=O)N/N=C/c2ccc(N(C)C)cc2)sc(C(=O)N/N=C/c2ccc(N(C)C)cc2)c1OCCC	100	inactive	inactive		inactive	inactive	Activity [23]: 300 mg/kg
CCCOc1c(C(=O)N/N=C/c2ccccc2O)sc(C(=O)N/N=C/c2ccccc2O)c1OCCC		inactive	inactive	Not Active	inactive		Activity [24]: inactive; Activity [14]: inactive; Activity [10]: Not Active; Activity [3]: 300 mg/kg; Activity [15]: inactive
CCCOc1c(C(=O)N/N=C(/C)c2ccsc2Br)sc(C(=O)N/N=C(/C)c2ccsc2Br)c1OCCC							Activity [24]: inactive; Activity [14]: inactive; Activity [15]: inactive
CCCCCCCOc1c(C(=O)NN)sc(C(=O)NN)c1OCCCCCCC		inactive	inactive	Not Active		inactive	Activity [10]: Not Active; Activity [16]: 100 mg/kg
CCCCCCCOc1c(C(=O)N/N=C/c2ccc3c(c2)c2ccccc2n3CC)sc(C(=O)N/N=C/c2ccc3c(c2)c2ccccc2n3CC)c1OCCCCCCC							Activity [17]: inactive; Activity [18]: inactive; Activity [19]: inactive; Activity [21]: inactive; Activity [22]: inactive
O=C(N/N=C/c1ccc([N+](=O)[O-])cc1)c1sc(C(=O)N/N=C/c2ccc([N+](=O)[O-])cc2)c(OCc2ccccc2)c1OCc1ccccc1	100	inactive	inactive	Not Active	inactive	inactive	
CCCCCCCOc1c(C(=O)N/N=C2/C(=O)Nc3ccccc32)sc(C(=O)N/N=C2/C(=O)Nc3ccccc32)c1OCCCCCCC							Activity [14]: inactive; Activity [25]: inactive
CCCOc1c(C(=O)N/N=C/c2cccnc2N)sc(C(=O)N/N=C/c2cccnc2N)c1OCCC							Activity [24]: inactive; Activity [26]: inactive; Activity [25]: inactive; Activity [15]: inactive
CCCOc1c(C(=O)N/N=C(/C)c2ccc(Br)s2)sc(C(=O)N/N=C(/C)c2ccc(Br)s2)c1OCCC							Activity [26]: inactive
CCCOc1c(C(=O)N/N=C/c2ccc(C(=O)O)cc2)sc(C(=O)N/N=C/c2ccc(C(=O)O)cc2)c1OCCC	100	inactive	inactive	Not Active	inactive	inactive	
O=C(N/N=C/c1ccc2c(c1)Cc1ccccc1-2)c1sc(C(=O)N/N=C/c2ccc3c(c2)Cc2ccccc2-3)c2c1OCCO2		inactive		Not Active	inactive	inactive	Activity [10]: Not Active; Activity [20]: 300 mg/kg
CCCCCCCOc1c(C(=O)N/N=C(\C)c2cccs2)sc(C(=O)N/N=C(\C)c2cccs2)c1OCCCCCCC							Activity [8]: inactive; Activity [9]: inactive; Activity [11]: inactive; Activity [25]: inactive; Activity [13]: inactive; Activity [27]: inactive
CCCOc1c(C(=O)N/N=C2/C(=O)Nc3ccccc32)sc(C(=O)N/N=C2/C(=O)Nc3ccccc32)c1OCCC	100	inactive	inactive			inactive	Activity [24]: inactive; Activity [23]: 300 mg/kg; Activity [16]: 300 mg/kg; Activity [25]: inactive; Activity [15]: inactive
